Among the data in ChEMBL document CHEMBL2146398, “Novel interleukin-5 inhibitors based on hydroxyethylaminomethyl-4H-chromen-4-one scaffold” (Bioorg Med Chem, 2012) are inhibition values, retold here.

SMILES strings stand for the structures.

The test addresses T1, Interleukin-5 (Mus musculus) (UniProt P04401).
T1 sequence (whole entry): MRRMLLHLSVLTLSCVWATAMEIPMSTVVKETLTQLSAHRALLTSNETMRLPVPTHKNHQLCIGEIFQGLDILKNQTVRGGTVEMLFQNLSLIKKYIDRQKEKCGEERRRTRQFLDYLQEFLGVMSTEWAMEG
The test is described as follows: Inhibition of IL-5 in mouse Y16 cells at 30 uM after 48 hrs by WST1 assay. The format is cell-based. The method, boiled down:
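IL-5-dependent pro-B Y16 cells cultured 48 h with 3 units/mL mIL-5, with or without test sample. Proliferation read as cell metabolism by WST-1 reduction. […] Values are means of three independent experiments.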
In general terms: Formazan colour is commonly taken as a measure of viable cells.

Broadly, the inhibition is how much of the control response was suppressed. With `Cc1ccc(CN(CCO)Cc2coc3cccc(OCC4CCCCC4)c3c2=O)cc1`, the inhibition is 94.3%.

As for `O=c1c(CN(CCO)Cc2ccncc2)coc2cccc(OCC3CCCCC3)c12`, the inhibition was 94%.

In turn, `CCCN(CCO)Cc1coc2cccc(OCC3CCCCC3)c2c1=O` had an inhibition of 93.7%.

The molecule `O=c1c(CN(CCO)c2ccccc2)coc2cccc(OCC3CCCCC3)c12` registered an inhibition of 94.4%.

Molecule `O=c1c(CN(CCO)C2CCCCC2)coc2cccc(OCC3CCCCC3)c12` came in with an inhibition of 94.5%.

Molecule `O=c1c(CN(CCO)CC2CCCCC2)coc2cccc(OCC3CCCCC3)c12` returned an inhibition of 94.7%.

`CCN(CCO)Cc1coc2cccc(OCC3CCCCC3)c2c1=O` returned an inhibition of 79.2%.

The molecule `CN(CCO)Cc1coc2cccc(OCC3CCCCC3)c2c1=O` came in with an inhibition of 56%.

For `COc1ccc(CN(CCO)Cc2coc3cccc(OCC4CCCCC4)c3c2=O)cc1`, the inhibition was 94.1%.

For `CC(C)N(CCO)Cc1coc2cccc(OCC3CCCCC3)c2c1=O`, the inhibition was found to be 90.2%.

With `O=c1c(CN(CCO)Cc2ccc(O)cc2)coc2cccc(OCC3CCCCC3)c12`, the inhibition worked out at 93.7%.

`CCCCN(CCO)Cc1coc2cccc(OCC3CCCCC3)c2c1=O` displayed an inhibition of 94%.

On to `O=c1c(CN(CCO)Cc2ccccc2)coc2cccc(OCC3CCCCC3)c12`, for which the inhibition came out at 94.8%.

For the molecule `O=c1c(CN(CCO)Cc2ccc(Cl)cc2)coc2cccc(OCC3CCCCC3)c12`, the inhibition is 93.4%.
